Measured values pooled from the literature.
Converted amounts (≈) assume the structure as drawn.

C/C=C(/C)C(=O)O[C@@H]1[C@H](OC(C)=O)c2c(ccc3ccc(=O)oc23)OC1(C)C  inhibition (tubulin polymerisation, inhibitor; 10 µM): 24.8%
O=C(Nc1cnc(Cl)c(Cl)c1)c1cc([N+](=O)[O-])c(F)cc1F  EC50 (Leishmania mexicana; parasite growth; J774.A1; intracellular, amastigote): 220 nM
O=C1NC(=S)S/C1=C\c1c2ccccc2c(-c2ccc(N(c3ccccc3)c3ccccc3)cc2)c2ccccc12  MBC (Staphylococcus epidermidis; microbial killing, broth dilution; ATCC12228): > 1000 µg/mL
Cc1ccc(-c2nc3ccccc3s2)cc1NC(=O)c1cc([N+](=O)[O-])c(F)cc1F  EC50 (Leishmania mexicana; parasite growth; J774.A1; intracellular, amastigote): 640 nM
COC(=O)[C@]1(O)C[C@@H](O)[C@@H](O)[C@H](OC(=O)/C=C/c2ccc(O)c(O)c2)C1  inhibition (tubulin polymerisation, inhibitor; 10 µM): 16.9%
CN(C[C@H](O)[C@@H](O)[C@H](O)[C@H](O)CO)C(=O)N[C@]12CCC(C)(C)C[C@H]1C1=CC[C@@H]3[C@@]4(C)CC[C@@H]5OC(C)(C)OC[C@@]5(C)[C@@H]4CC[C@@]3(C)[C@]1(C)CC2  inhibition (Leishmania mexicana; parasite growth, resazurin; 50 µM, amastigote): 99%
CC(=O)OC1c2c(ccc3ccc(=O)oc23)OC(C)(C)C1OC(=O)C(C)(O)C(C)O (stereo not drawn)  inhibition (tubulin polymerisation, inhibitor; 10 µM): 33.8%
O=C1NC(=S)N/C1=C\c1ccc(-c2ccc(N(c3ccccc3)c3ccccc3)cc2)c2ccccc12  MBC (Staphylococcus epidermidis; microbial killing, broth dilution; ATCC12228): > 1000 µg/mL
CC1(C)CC[C@]2(C(=O)O)CC[C@]3(C)C(=CC[C@@H]4[C@@]5(C)CC[C@@H]6OCOC[C@@]6(C)[C@@H]5CC[C@]43C)[C@@H]2C1  inhibition (Leishmania mexicana; parasite growth, resazurin; 50 µM, amastigote): 97.5%
O=C1NC(=S)S/C1=C\c1ccc(-c2ccc(N(c3ccccc3)c3ccccc3)cc2)cc1  MIC (Staphylococcus epidermidis; microbial growth, broth dilution; ATCC12228): 125 µg/mL (≈ 269 µM)
Nc1ncnc2c1ncn2[C@@H]1O[C@H](CO)[C@@H](O)[C@H]1O  inhibition (tubulin polymerisation, inhibitor; 10 µM): 17.9%
CC1(C)CC[C@]2(CO)CC[C@]3(C)C(=CC[C@@H]4[C@@]5(C)CC[C@@H]6O[C@H]([C@H](O)[C@@H](O)[C@H](O)CO)OC[C@@]6(C)[C@@H]5CC[C@]43C)[C@@H]2C1  inhibition (Leishmania mexicana; parasite growth, resazurin; 50 µM, amastigote): 98.7%
O=C1NC(=S)N/C1=C\c1c2ccccc2c(-c2ccc(N(c3ccccc3)c3ccccc3)cc2)c2ccccc12  MBC (Staphylococcus epidermidis; microbial killing, broth dilution; ATCC12228): > 1000 µg/mL
CC(=O)N1CCN(C(=O)N[C@]23CCC(C)(C)C[C@H]2C2=CC[C@@H]4[C@@]5(C)CC[C@@H]6OC(C)(C)OC[C@@]6(C)[C@@H]5CC[C@@]4(C)[C@]2(C)CC3)CC1  inhibition (Leishmania mexicana; parasite growth, resazurin; 50 µM, amastigote): 100%
CC1(C)CC[C@]2(C)CC[C@]3(C)[C@H]4CC=C5[C@@H](CC[C@H](O)C5(C)C)[C@]4(C)CC[C@@]3(C)[C@@H]2C1  inhibition (tubulin polymerisation, inhibitor; 10 µM): 17%
